{"data": "Measured values pooled from the literature", "note": "Protocols differ between the studies behind these lines."}
{"Structure (SMILES)": "Cc1cccc(N2CCN(c3nc(-c4ccccn4)nc4ccccc34)CC2)n1", "test system": "PAMPA", "setting": "10 µM, 3 h, pH 7.4", "endpoint": "Papp", "result": "30 ×10⁻⁶ cm/s"}
{"Structure (SMILES)": "CC(=O)O[C@@H]1c2c(ccc3ccc(=O)oc23)OC(C)(C)[C@@H]1OC(=O)C1(C)OC1C (stereo partly shown)", "target or system": "HCT-116", "test": "cell growth or viability, WST-1", "endpoint": "IC50", "result": "49.9 µM"}
{"Structure (SMILES)": "CCCCCCCCCCCCCCCCOP(=O)([O-])OCC[N+](C)(C)C", "target or system": "DH82", "test": "cell growth or viability, MTS", "setting": "24 h", "endpoint": "CC50", "result": "> 20 µM"}
{"Structure (SMILES)": "C=CC(=O)N1CC2CC(n3nc(-c4ccc(C(=O)Nc5ccccn5)cc4)c4c(N)ncnc43)CC2C1 (stereo not shown)", "test system": "male Wistar rat, plasma", "setting": "oral, 10 mg/kg", "endpoint": "AUC(0-t)", "result": "2730 ng·h/mL"}
{"Structure (SMILES)": "CCOC(=O)[C@@]12C[C@@H]1[C@@H](n1ccc3c(NC)nc(C#Cc4ccc(Cl)s4)nc31)[C@H](O)[C@@H]2O", "test system": "male Sprague-Dawley rat, plasma", "setting": "intravenous, 0.5 mg/kg", "endpoint": "AUC(0-t)", "result": "27.6 ng·h/mL"}
{"Structure (SMILES)": "CCc1cc(C(=O)NC)c2nccc(N3CCc4c(cc(Cn5ccnc5)cc4-c4cn(C)nc4C(F)(F)F)C3=O)c2c1", "test system": "male Sprague-Dawley rat, plasma", "setting": "oral, 100 mg/kg, single dose", "endpoint": "AUC(0-inf)", "result": "37300 ng·h/mL"}
{"Structure (SMILES)": "Cc1cn2nc(-c3cc(=O)n4cc(N5CCNC6(CC6)C5)ccc4n3)cc(C)c2n1", "test system": "cynomolgus monkey, plasma", "endpoint": "fraction unbound", "result": 0.15}
{"Structure (SMILES)": "c1ccc(-c2nc(N3CCN(c4ccccn4)CC3)c3ccccc3n2)nc1", "test system": "PAMPA", "setting": "10 µM, 3 h, pH 7.4", "endpoint": "Papp", "result": "34.8 ×10⁻⁶ cm/s"}
{"Structure (SMILES)": "CC1(C)CC[C@]2(C)CC[C@]3(C)[C@H]4CC=C5[C@@H](CC[C@H](O)C5(C)C)[C@]4(C)CC[C@@]3(C)[C@@H]2C1", "target or system": "HCT-116", "test": "cell growth or viability, WST-1", "endpoint": "IC50", "result": "66.5 µM"}
{"Structure (SMILES)": "COC(=O)c1c(C)ncn1CC(c1c[nH]c2ccc(C)cc12)c1c[nH]c2ccc(C)cc12", "target or system": "DH82", "test": "cell growth or viability, MTS", "setting": "24 h", "endpoint": "CC50", "result": "> 20 µM"}
